ChEMBL document CHEMBL1153806, “Preclinical efficacy of a carboxylesterase 2-activated prodrug of doxazolidine” (J Med Chem, 2009)
Activity calls are given as the source filed them. No cut-off for these calls is given here.

Legend:
HepG2 [1] = assay: Antitumor activity against human HepG2 cells expressing CES2 gene xenografted in NOD/SCID mouse assessed as inhibition of tumor growth at 3 mg/kg, iv administered on day 7, 14 and 21 after tumor implantation; assay type: functional, organism-based; design: dose 3 mg/kg
In short: (§1)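 NOD/SCID females, 4–6 weeks old, each given ~1.5 × 10⁷ N-Hep G2 cells s.c. in the left flank; 10 mice/group. Dosed i.v. by tail vein on days 7, 14 and 21, in mg/kg Dox-equivalent, from DMSO diluted into D5W (5% DMSO/95% D5W), 100 µL/mouse. Vehicle-only controls. The 3 mg/kg group was redosed at 5 mg/kg on days 45 and 52. Tumor volume (π × short diameter² × long diameter/6) measured weekly.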

HepG2 [2] = assay: Antitumor activity against human HepG2 cells expressing CES2 gene xenografted in pentyl PABC-doxazolidine-pretreated NOD/SCID mouse assessed as slowing of large, rapidly growing tumor growth at 5 mg/kg, iv administered on day 45 after tumor implantation; assay type: functional, organism-based; design: dose 5 mg/kg; in short: as §1
HepG2 [3] = assay: Antitumor activity against human HepG2 cells expressing CES2 gene xenografted in pentyl PABC-doxazolidine-treated NOD/SCID mouse assessed as slowing of large, rapidly growing tumor growth at 5 mg/kg, iv administered on day 52 after tumor implantation; assay type: functional, organism-based; design: dose 5 mg/kg; in short: as §1
Mus musculus [4] = assay: Toxicity in NOD/SCID mouse xenografted with human HepG2 cells expressing CES2 gene at 3 mg/kg, iv administered on day 7, 14 and 21 after tumor implantation; assay type: organism-based; design: dose 3 mg/kg, route intravenous; settings: in vivo
[5] = Toxicity in pentyl PABC-doxazolidine-treated NOD/SCID mouse xenografted with human HepG2 cells expressing CES2 gene assessed as mortality rate at 5 mg/kg, iv administered on day 52 after tumor implantation; assay type: organism-based; design: dose 5 mg/kg, route intravenous; settings: in vivo, read-out: Activity
In short: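 NOD/SCID females carried s.c. left-flank N-Hep G2 xenografts (about 1.5 × 10⁷ cells). They first received i.v. 3 mg/kg Dox-equivalent on days 7, 14 and 21. The same group was then redosed i.v. at 5 mg/kg on days 45 and 52 in 5% DMSO/95% D5W. There were 10 mice per group. Deaths were counted to the end of the study.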

Mus musculus [6] = assay: Toxicity in NOD/SCID mouse xenografted with human HepG2 cells expressing CES2 gene assessed as body weight loss at 5 mg/kg, iv administered on day 7, 14 and 21 after tumor implantation measured after 3 weeks; assay type: organism-based; design: dose 5 mg/kg, route intravenous; settings: in vivo, 504 h
In short: (§2)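 Same NOD/SCID N-Hep G2 flank xenograft model: i.v. tail-vein dosing on days 7, 14 and 21 in 5% DMSO/95% D5W, doses in Dox-equivalent mg/kg, 10 mice/group, vehicle controls. Body weight recorded weekly and followed over the first 5 weeks.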

Mus musculus [7] = assay: Toxicity in NOD/SCID mouse xenografted with human HepG2 cells expressing CES2 gene assessed as body weight loss at 5 mg/kg, iv administered on day 7, 14 and 21 after tumor implantation measured after 5 weeks; assay type: organism-based; design: dose 5 mg/kg, route intravenous; settings: in vivo, 840 h; in short: as §2
NCI-H1435 [8] = assay: Antitumor activity against human NCI-H1435 cells expressing CES2 gene xenografted in athymic nude mouse assessed as inhibition of tumor growth at 3 mg/kg, iv administered on day 7, 14 and 21 after tumor implantation; assay type: functional, organism-based; design: dose 3 mg/kg
In short: (§3)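 Athymic nude females, 4–6 weeks old, given ~2 × 10⁶ H1435 cells s.c. in the left flank on day 0; 10 mice/group. I.v. tail-vein doses (Dox-equivalent mg/kg) in 5% DMSO/95% D5W on days 7, 14 and 21, with all groups retreated on days 56, 63 and 70; vehicle controls. Caliper volume π × short² × long/6. Cube roots analysed with day-7 size as baseline covariate, by period.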

NCI-H1435 [9] = assay: Antitumor activity against human NCI-H1435 cells expressing CES2 gene xenografted in pentyl PABC-doxazolidine-pretreated athymic nude mouse assessed as inhibition of tumor growth at 3 to 4 mg/kg, iv administered on day 56 after tumor implantation; assay type: functional, organism-based; in short: as §3
NCI-H1435 [10] = assay: Antitumor activity against human NCI-H1435 cells expressing CES2 gene xenografted in pentyl PABC-doxazolidine-pretreated athymic nude mouse assessed as inhibition of tumor growth at 3 to 4 mg/kg, iv administered on day 70 after tumor implantation; assay type: functional, organism-based; in short: as §3
Mus musculus [11] = assay: Toxicity in athymic nude mouse xenografted with human NCI-H1435 cells expressing CES2 gene at 3 to 4 mg/kg, iv administered on day 7, 14 and 21 after tumor implantation; assay type: organism-based; design: dose 3-4 mg/kg, route intravenous; settings: in vivo
Mus musculus [12] = assay: Toxicity in athymic nude mouse xenografted with human NCI-H1435 cells expressing CES2 gene assessed as occurrence of diarrhea at 3 to 4 mg/kg, iv administered on day 7, 14 and 21 after tumor implantation; assay type: organism-based; design: dose 3-4 mg/kg, route intravenous; settings: in vivo
Mus musculus [13] = assay: Toxicity in NOD/SCID mouse xenografted with human HepG2 cells expressing CES2 gene assessed as occurrence of diarrhea at 3 mg/kg, iv administered on day 7, 14 and 21 after tumor implantation; assay type: organism-based; design: dose 3 mg/kg, route intravenous; settings: in vivo
Mus musculus [14] = assay: Toxicity in athymic nude mouse xenografted with human NCI-H1435 cells expressing CES2 gene assessed as appearance of fibrotic damage in heart tissue administered with six iv injection of 3 to 4 mg/kg by hematoxylin/eosin staining-based microscopy; assay type: organism-based; design: dose 3-4 mg/kg, route intravenous; settings: in vivo
In short: (§4)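 Hearts and livers taken from the H1435 nude-mouse study (six i.v. injections) after CO₂/cervical dislocation. Fixed in 10% formalin for 24 h, paraffin-embedded, and cut at 4 µm. Slides deparaffinized in xylene and ethanol, stained with Mayer's hematoxylin for 2 min, blued in 1% ammonium hydroxide, and counterstained with eosin for 30 s. Examined by light microscopy.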

Mus musculus [15] = assay: Toxicity in iv dosed athymic nude mouse xenografted with human NCI-H1435 cells expressing CES2 gene assessed as appearance of cytoplasmic lipid droplets in hepatocytes administered as six injection by hematoxylin/eosin staining-based microscopy; assay type: organism-based, Hepatocyte; in short: as §4
Mus musculus [16] = assay: Toxicity in athymic nude mouse xenografted with human NCI-H1435 cells expressing CES2 gene assessed as occurrence of fatty liver administered with six iv injection of 3 mg/kg by hematoxylin/eosin staining-based microscopy; assay type: organism-based; design: dose 3 mg/kg, route intravenous; settings: in vivo; in short: as §4
Mus musculus [17] = assay: Toxicity in athymic nude mouse xenografted with human NCI-H1435 cells expressing CES2 gene assessed as inflammatory cell infiltration in ileum administered with six iv injection of 3 to 4 mg/kg by hematoxylin/eosin staining-based microscopy; assay type: organism-based; design: dose 3-4 mg/kg, route intravenous; settings: in vivo
In short: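 Kidney and ileum taken from the H1435 nude-mouse study (six i.v. injections). Formalin-fixed for 24 h, paraffin-embedded, and cut into 4 µm sections. Sections deparaffinized in xylene, rehydrated through an ethanol series, stained in Harris hematoxylin for 50 s with eosin, then dehydrated and mounted. Morphology assessed by microscopy.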

[18] = Metabolic stability in NOD/SCID mouse plasma up to 24 hrs by reverse-phase HPLC analysis; assay type: ADME, cell-free; settings: read-out: Stability
In short: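 PPD from a 1 mM DMSO stock diluted 10 µL into 190 µL of plasma (healthy NOD/SCID mouse, or pooled human from 40 donors) at 37 °C; sampled at 0 and 24 h. Samples digested with proteinase K (2 mg/mL) for 4 h at 37 °C, then run on C18 reverse-phase HPLC with a triethylammonium acetate pH 6.0/acetonitrile gradient, detection at 480 nm.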

NCI60 = assay: Growth inhibition of human NCI60 cells after 2 days by sulforhodamine B assay; assay type: functional, cell-based
NCI-H460 = assay: Cytotoxicity against human H460 cells expressing CES2 gene
Homo sapiens = organism: Homo sapiens; assay: Metabolic stability in human plasma up to 24 hrs by reverse-phase HPLC analysis

CCCCCOC(=O)Nc1ccc(COC(=O)N2CO[C@@H]3[C@H](C)O[C@@H](O[C@H]4C[C@](O)(C(=O)CO)Cc5c(O)c6c(c(O)c54)C(=O)c4c(OC)cccc4C6=O)C[C@@H]32)cc1
inhibition (HepG2 [1]): inactive | Activity (HepG2 [2]): Active | Activity (HepG2 [3]): Active | Activity (Mus musculus [4]): Non-toxic | mortality [5]: 60% | Activity (Mus musculus [6]): 18% | Activity (Mus musculus [7]): 10% | inhibition (NCI-H1435 [8]): Active | inhibition (NCI-H1435 [9]): Active | inhibition (NCI-H1435 [10]): Active | Activity (Mus musculus [11]): Non-toxic | Activity (Mus musculus [12]): Non-toxic | Activity (Mus musculus [13]): Non-toxic | Activity (Mus musculus [14]): Non-toxic | Activity (Mus musculus [15]): Dose-dependent effect | Activity (Mus musculus [16]): Non-toxic | Activity (Mus musculus [17]): Non-toxic | remaining at 24 h [18]: 16% | growth inhibition (GI) (NCI60): Active | GI50 (NCI-H460): 447 nM | remaining at 24 h (Homo sapiens): 75%
